The species entered for assay [1] is Mus musculus. The assay is described as follows: Relative tumor weight in treated compared to control mice bearing hormone-dependent transplanted MXT mammary tumors at 1.5 mg. The class given is functional, organism-based.
Assay [2] addresses T1, Estrogen receptor (Mus musculus) (UniProt O08537+P19785). Description: Anti-uterotrophic effect in hormone-dependent transplant MXT bearing mice as relative uterine weight in treated and control mice at 1.5 mg. The class given is functional.
Target sequence in this assay (P19785 whole entry, looked up, chain 1 of 2): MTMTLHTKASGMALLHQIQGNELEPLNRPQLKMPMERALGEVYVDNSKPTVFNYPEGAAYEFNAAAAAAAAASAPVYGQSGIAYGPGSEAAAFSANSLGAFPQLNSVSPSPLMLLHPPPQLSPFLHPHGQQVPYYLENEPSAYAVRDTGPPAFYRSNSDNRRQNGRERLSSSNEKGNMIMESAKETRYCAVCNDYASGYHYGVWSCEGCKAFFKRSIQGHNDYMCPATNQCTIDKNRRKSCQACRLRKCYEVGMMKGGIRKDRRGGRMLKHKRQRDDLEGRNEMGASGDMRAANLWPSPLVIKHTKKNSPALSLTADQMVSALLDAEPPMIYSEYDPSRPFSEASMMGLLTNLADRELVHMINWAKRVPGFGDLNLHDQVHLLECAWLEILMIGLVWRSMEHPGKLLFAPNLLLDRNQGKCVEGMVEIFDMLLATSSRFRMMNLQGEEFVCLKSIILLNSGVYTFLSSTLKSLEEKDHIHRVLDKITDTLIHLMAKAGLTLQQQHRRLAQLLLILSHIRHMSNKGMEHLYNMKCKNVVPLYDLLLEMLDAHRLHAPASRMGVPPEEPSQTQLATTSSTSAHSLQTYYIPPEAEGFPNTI
Target sequence in this assay (O08537 whole entry, looked up, chain 2 of 2): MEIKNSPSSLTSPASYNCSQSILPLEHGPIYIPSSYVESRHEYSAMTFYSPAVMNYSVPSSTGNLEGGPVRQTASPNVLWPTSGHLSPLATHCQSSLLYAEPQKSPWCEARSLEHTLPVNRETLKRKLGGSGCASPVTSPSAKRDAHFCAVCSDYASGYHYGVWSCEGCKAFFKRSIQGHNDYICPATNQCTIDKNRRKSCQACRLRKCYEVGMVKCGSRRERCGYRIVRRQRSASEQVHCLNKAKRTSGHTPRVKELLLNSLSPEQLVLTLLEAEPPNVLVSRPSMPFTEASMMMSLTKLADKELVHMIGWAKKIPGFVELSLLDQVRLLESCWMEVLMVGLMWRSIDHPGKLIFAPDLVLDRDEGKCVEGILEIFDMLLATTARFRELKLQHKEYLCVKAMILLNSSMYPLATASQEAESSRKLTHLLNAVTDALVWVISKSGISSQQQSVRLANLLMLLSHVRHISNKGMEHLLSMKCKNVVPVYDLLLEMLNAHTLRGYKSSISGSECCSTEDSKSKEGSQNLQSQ
Assay [3] is filed under the species Mus musculus. The assay is described as follows: Anti-tumor activity in hormone-dependent transplant MXT mammary tumor bearing mice at 1.5 mg (control=534+/-652). The class given is functional, organism-based.
In assay [4] the test system is MCF7. Description: Effect on Estrogen receptor positive MCF-7 human breast cancer cell proliferation at 5x10E-6M (control = 66.9+/-7.0). The class given is functional. Summed up: (§1)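 MCF-7 cells were kept in MEM with 5% charcoal-treated newborn calf serum and phenol red for 2 weeks, then about 2×10^4 cells were plated per well. Compounds in 0.1% DMF were added 2 days later and renewed on day 4; DMF alone served as control. Coulter cell counts were taken on day 5; mean of six dishes ± SD; % T/C.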

Assay [5] has as its system MCF7. The assay is described as follows: Effect on Estrogen receptor positive MCF-7 human breast cancer cell proliferation at 1x10E-6M (control = 66.9+/-7.0). The class given is functional. Summed up: as §1
Assay [6] concerns MCF7. The assay is described as follows: Effect on [3H]thymidine incorporation into estrogen receptor positive MCF-7 human breast cancer cells at 5x10E-6M (control = 28.2+/-3.0). The class given is functional. Summed up:
(§2)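 MCF-7 cells in improved MEM with glutamine, gentamycin and 5% newborn calf serum, switched to charcoal-treated serum two weeks ahead; phenol red present; 37 °C, 5% CO2. About 2×10^4 cells plated per well; compound in 0.1% DMF added 2 days later, renewed on day 4; labelled 3 days later with 1 μCi [3H]thymidine per well for 2 h; cpm/dish, mean of six dishes ± SD.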
(Incorporation of labelled thymidine or its analogues reports DNA synthesis.)

Assay [7] deals with T1, Estrogen receptor (Mus musculus). The assay is described as follows: Anti-uterotrophic effect in mice as relative uterine weight(mg) at 250 ug. The class given is functional. Summed up:
(§3)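 Immature mice received the compound sc per animal on three consecutive days, alone or with 0.4 µg estrone per animal per day. Uteri were taken 24 h after the last injection, Bouin-fixed, dried at 100 °C for 24 h and weighed. Relative uterus weight = dry weight (mg)/body weight (g) × 100; mean of 6-10 animals ± SD; Mann-Whitney U test.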
Target sequence in this assay (P19785 whole entry, looked up, chain 1 of 2): as the sequence (P19785 whole entry, looked up, chain 1 of 2) above
Target sequence in this assay (O08537 whole entry, looked up, chain 2 of 2): as the sequence (O08537 whole entry, looked up, chain 2 of 2) above

Assay [8] shares this target. The assay is described as follows: Uterotrophic effect in mice as relative uterine weight(mg) at 250 ug (control = 12.3+/-3.7). The class given is functional, tissue-based. Put shortly:
(§4)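 Immature mice dosed sc per animal on three consecutive days; vehicle controls. Killed and weighed 24 h after last injection; uteri fixed in Bouin solution 2 h, washed with alcoholic LiCl, dried at 100 °C for 24 h. Relative uterus weight = uterine dry weight (mg)/body weight (g) × 100; mean of 6-10 animals ± SD.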
Target sequence in this assay (P19785 whole entry, looked up, chain 1 of 2): as the sequence (P19785 whole entry, looked up, chain 1 of 2) above
Target sequence in this assay (O08537 whole entry, looked up, chain 2 of 2): as the sequence (O08537 whole entry, looked up, chain 2 of 2) above

For assay [9], the system named is MCF7. The assay is described as follows: Effect on [3H]thymidine incorporation into estrogen receptor positive MCF-7 human breast cancer cells at 1x10E-6M. The class given is functional. Put shortly: (§5)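 MCF-7 cells were grown in MEM with charcoal-treated 5% newborn calf serum and phenol red, then treated with compounds in 0.1% DMF (renewed on day 4) alongside DMF controls. They were labeled 3 days later with 1 µCi [³H]thymidine per well for 2 h, and incorporated radioactivity per dish was measured; mean of six dishes ± SD; % T/C.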

The test system of assay [10] is MCF7. The assay is described as follows: Effect on [3H]thymidine incorporation into estrogen receptor positive MCF-7 human breast cancer cells at 5x10E-6M. The class given is functional. Summed up:
as §2

The subject of assay [11] is MCF7. The assay is described as follows: Effect on [3H]thymidine incorporation into estrogen receptor positive MCF-7 human breast cancer cells at 1*10^-6 M (control = 28.2+/-3.0). The class given is functional. Summed up: as §5
For assay [12], the system named is MCF7. The assay is described as follows: Effect on Estrogen receptor positive MCF-7 human breast cancer cell proliferation at 1x10E-6M. The class given is functional. Summed up:
as §1

Assay [13] concerns the target T1, Estrogen receptor (Mus musculus). Description: Uterotrophic effect in mice as relative uterine weight(mg) at 25 ug (control = 12.3+/-3.7). The class given is functional, tissue-based. Summed up: as §4
Target sequence in this assay (P19785 whole entry, looked up, chain 1 of 2): as the sequence (P19785 whole entry, looked up, chain 1 of 2) above
Target sequence in this assay (O08537 whole entry, looked up, chain 2 of 2): as the sequence (O08537 whole entry, looked up, chain 2 of 2) above
Assay [14] has as its system MCF7. The assay is described as follows: Effect on Estrogen receptor positive MCF-7 human breast cancer cell proliferation at 5x10E-6M. The class given is functional. Summed up: as §1
The target of assay [15] is T1, Estrogen receptor (Mus musculus). Description: Anti-uterotrophic effect in mice as relative uterine weight(mg) at 15 ug. The class given is functional. Put shortly: as §3
Target sequence in this assay (O08537 whole entry, looked up): as the sequence (O08537 whole entry, looked up, chain 2 of 2) above
Target sequence in this assay (P19785 whole entry, looked up): as the sequence (P19785 whole entry, looked up, chain 1 of 2) above
Assay [16] relates to MCF7. Description: Effect on Estrogen receptor positive MCF-7 human breast cancer cell proliferation at 1x10E-6M (control = 62.3+/-8.8). The class given is functional. Put shortly:
as §1

Assay [17] deals with T1, Estrogen receptor (Mus musculus). The assay is described as follows: Anti-uterotrophic effect in mice as relative uterine weight(mg) at 150 ug. The class given is functional. Put shortly: as §3
Target sequence in this assay (O08537 whole entry, looked up): as the sequence (O08537 whole entry, looked up, chain 2 of 2) above
Target sequence in this assay (P19785 whole entry, looked up): as the sequence (P19785 whole entry, looked up, chain 1 of 2) above
The target is the same in assay [18]. The assay is described as follows: Percent inhibition of estrone stimulated uterotrophic effect in mice at 15 ug. The class given is functional. Summed up:
(§6)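 Immature mice given test compound per animal sc on three consecutive days together with 0.4 μg estrone/animal/day. Killed 24 h after last injection; uteri fixed in Bouin, dried 100 °C 24 h and weighed. Inhibition = 100 − [(W_S,T − W_V)/(W_S − W_V) × 100] using relative uterus weights; 6-10 animals; Wilcoxon-Mann-Whitney U test.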
Target sequence in this assay (O08537 whole entry, looked up): as the sequence (O08537 whole entry, looked up, chain 2 of 2) above
Target sequence in this assay (P19785 whole entry, looked up): as the sequence (P19785 whole entry, looked up, chain 1 of 2) above

The subject of assay [19] is MCF7. The assay is described as follows: Effect on Estrogen receptor positive MCF-7 human breast cancer cell proliferation at 5x10E-6M (control = 62.3+/-8.8). The class given is functional. Summed up: as §1
Assay [20] has as its target T1, Estrogen receptor (Mus musculus). Description: Uterotrophic effect in mice as relative uterine weight(mg) at 150 ug (control = 14.6+/-2.7). The class given is functional, tissue-based. Summed up:
as §4
Target sequence in this assay (O08537 whole entry, looked up): as the sequence (O08537 whole entry, looked up, chain 2 of 2) above
Target sequence in this assay (P19785 whole entry, looked up): as the sequence (P19785 whole entry, looked up, chain 1 of 2) above

Assay [21] shares this target. The assay is described as follows: Uterotrophic effect in mice as relative uterine weight(mg) at 15 ug (control = 14.6+/-2.7). The class given is functional, tissue-based. Summed up: as §4
Target sequence in this assay (O08537 whole entry, looked up): as the sequence (O08537 whole entry, looked up, chain 2 of 2) above
Target sequence in this assay (P19785 whole entry, looked up): as the sequence (P19785 whole entry, looked up, chain 1 of 2) above
Assay [22] concerns MCF7. Description: Effect on [3H]thymidine incorporation into estrogen receptor positive MCF-7 human breast cancer cells at 5x10E-6M (control = 43.4+/-1.8). The class given is functional. Put shortly: as §2
In assay [23] the test system is MCF7. Description: Effect on [3H]thymidine incorporation into estrogen receptor positive MCF-7 human breast cancer cells at 1x10E-6M (control = 43.4+/-1.8). The class given is functional. Put shortly: as §5
For assay [24], the target named is T1, Estrogen receptor (Mus musculus). The assay is described as follows: Percent inhibition of estrone stimulated uterotrophic effect in mice at 150 ug. The class given is functional. Put shortly: as §6
Target sequence in this assay (O08537 whole entry, looked up): as the sequence (O08537 whole entry, looked up, chain 2 of 2) above
Target sequence in this assay (P19785 whole entry, looked up): as the sequence (P19785 whole entry, looked up, chain 1 of 2) above

The values below come from ChEMBL document CHEMBL1125823, “2-Phenylindole-linked [2-(aminoalkyl)pyridine]dichloroplatinum(II): complexes with a selective action on estrogen receptor positive mammary tumors” (1991).

Usually T/C stands for the ratio of treated to control. CISPLATIN: the results for the T/C (in the assay listed under Mus musculus [1]; in assay [2]) were 12% and 76%, respectively. This compound returned a Tumor weight in the assay filed under Mus musculus [3] of 64 mg.

In the case of “[5-hydroxy-3-methyl-2-(4-hydroxyphenyl)-1-[omega-[(2-pyridylmethyl)amino]pentyl]indole]dichloroplatinum (II) complex”, the Cell no/dish turned out to be 571000 with MCF7 [4] and 674000 with MCF7 [5]. Also, the Activity came out at 15200 in the assay on MCF7 [6] and 16900 in the assay on MCF7 [11]. For the same compound, the Relative uterus weight came out at 46.6 mg in assay [7], 22.1 mg in assay [8] and 16.3 mg in [13]. Besides, the T/C came to 60% with MCF7 [9], 54% with MCF7 [10], 101% with MCF7 [12] and 85% in the assay on MCF7 [14].

For orientation: inhibition means the drop in the measured response relative to a control, in per cent. A higher inhibition goes with strong suppression. As for `Cc1c(-c2ccc(O)cc2)n(CCCCNCc2ccccn2)c2ccc(O)cc12`, the Relative uterus weight in [15] came to 52.2 mg; in assay [17], 44 mg; in assay [20], 15 mg; in [21] it was 22.1 mg. Besides, the Cell no/dish came out at 598000 with MCF7 [16] and 452000 with MCF7 [19]. Also, the inhibition in [18] was determined as 4%; in assay [24], 25%. The Activity with MCF7 [22] is listed as 33100; with MCF7 [23], 37800. The T/C with MCF7 [9] worked out at 87%; with MCF7 [10], 76%; in the assay on MCF7 [12], 96%; in the assay on MCF7 [14] it was 73%.
